pIC50: −log10 of the molar value. The source made the active and inactive calls. The rule behind the calls is not given here.
Legend:
QGY-7703 [1] = assay: Antiproliferative activity against human QGY-7703 cells assessed as reduction in cell viability incubated for 48 hrs by MTT assay; format: functional, cell-based; conditions: QGY-7703, 48 h
Method in brief: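 MTT assay after 48 h exposure at six concentrations, range chosen by cytotoxicity. Inhibition = (ODcontrol − ODtest)/ODcontrol × 100%; IC50 is the concentration halving OD versus untreated cells. Means ± SD of three independent determinations. HepG2 and SMMC-7721 grown in DMEM, QGY-7703 and LO2 in RPMI 1640, with 10% FBS at 37 °C.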

HepG2 [2] = assay: Upregulation of Nur77 expression in human HepG2 cells at 2 uM incubated for 6 hrs by Western blot analysis; format: functional, cell-based
Method in brief: (§1)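 HepG2, QGY-7703 and SMMC-7721 cells treated with the indicated concentrations for 6 h. HepG2 also given 2.0 µM over a time course. Lysis in RIPA with protease and phosphatase inhibitors; 40-80 µg protein by SDS-PAGE, nitrocellulose transfer. Membranes blocked with 5% milk, primary antibody overnight, HRP secondary, chemiluminescence. GAPDH as loading control.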

HepG2 [3] = assay: Induction of endoplasmic reticulum stress in human HepG2 cells assessed as increase in TRB3 protein expression incubated for 12 hrs by Western blot analysis; format: functional, cell-based; conditions: dose 0.5-2 µM
Method in brief: (§2)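 HepG2, QGY-7703 and SMMC-7721 treated with graded concentrations for 12 h. Lysed in RIPA with inhibitors; 40-80 µg protein separated by SDS-PAGE, blotted to nitrocellulose, blocked 1 h in 5% milk, primary antibodies overnight (LC3, Beclin1, Bip, CHOP, TRB3), HRP secondaries, chemiluminescence.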

HepG2 [4] = assay: Upregulation of Nur77 expression in human HepG2 cells at 2 uM measured after 1 to 6 hrs by western blot analysis; format: functional, cell-based; conditions: time 1-6 hrs; method in brief: as §1
HepG2 [5] = assay: Induction of morphological changes in human HepG2 cells assessed as cell shrinkage at 1 to 2 uM incubated for 6 to 12 hrs by phase contrast microscopic analysis; format: functional, cell-based; conditions: dose 1-2 µM, time 6-12 hrs
Method in brief: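 HepG2 cells given graded concentrations; morphology monitored at set time points by phase-contrast optical microscopy.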

HepG2 [6] = assay: Induction of autophagy in human HepG2 cells assessed as increase in LC3-II expression measured after 12 hrs by Western blot analysis; format: functional, cell-based; conditions: dose 0.5-2 µM; method in brief: as §2
QGY-7703 [7] = assay: Antiproliferative activity against human QGY-7703 cells assessed as reduction in cell viability at 2 uM by MTT assay; format: functional, cell-based; conditions: time 12-48 hrs, TDE = time-dependent effect
Method in brief: (§3)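 Cells treated with 2.0 µM over a time course; viability read by MTT. HepG2, SMMC-7721 kept in DMEM, QGY-7703 in RPMI 1640, with 10% FBS at 37 °C and 5% CO2.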

QGY-7703 [8] = assay: Induction of endoplasmic reticulum stress in human QGY-7703 cells assessed as increase in TRB3 protein expression incubated for 12 hrs by Western blot analysis; format: functional, cell-based; conditions: dose 0.5-2 µM; method in brief: as §2
[9] = biological target: T1, Nuclear receptor subfamily 4immunitygroup A member 1 (Homo sapiens, UniProt P22736); assay: Modulation of Nur77 in human HepG2 cells assessed as induction of Nur77 translocation into cytoplasm from nucleus at 2 uM incubated for 6 hrs by DAPI staining based immunofluorescence assay; format: cell-based; conditions: filed as modulator
Method in brief: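 HepG2 exposed to 2.0 µM for set times, fixed (4% paraformaldehyde), permeabilised (0.1% Triton X-100), BSA-blocked, incubated 1 h with anti-Nur77 (1:500) then FITC or Cy3 anti-rabbit IgG; nuclei DAPI-stained; confocal imaging.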

HepG2 [10] = assay: Induction of apoptosis in human HepG2 cells assessed as necrotic cells at 2 uM incubated for 12 hrs by Annexin V-FITC/PI staining based flow cytometry (reference value: 0.068 to 0.23%); format: functional
[11] = biological target: T1, Nuclear receptor subfamily 4immunitygroup A member 1; assay: Modulation of Nur77 in human HepG2 cells assessed as induction of Nur77 translocation into cytoplasm from nucleus by measuring decrease in protein expression in nucleus at 2 uM by western blot analysis; format: subcellular; conditions: filed as modulator, time 1-8 hrs, TDE = time-dependent effect
Method in brief: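 HepG2 given 2.0 µM for set times; cells swollen 10 min on ice in HEPES/NaCl/EDTA/CaCl2/MgCl2 buffer, 0.1% NP40 added, spun 15000 rpm 3 min at 4 °C giving cytoplasmic supernatant; pellet extracted in RIPA. Fractions blotted for Nur77, with PARP (nuclear) and tubulin (cytoplasmic) as loading controls.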

HepG2 [12] = assay: Antitumor activity against human HepG2 cells xenografted in BALB/c mouse assessed as induction of ER stress by measuring increase in TRB3 level in tumor tissue at 10 to 20 mg/kg/day, ip administered for 15 days by western blot analysis; format: functional, organism-based; conditions: dose 10-20 mg/kg/day, time 15.0 day
Method in brief: (§4)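 HepG2 cells (5×10^6) injected subcutaneously into flanks of 4-week-old male Balb/c nude mice. At about 100 mm³, 15 mice were randomized to vehicle, 10 or 20 mg/kg i.p. once daily for 15 days. Tumors were then excised for immunostaining of paraffin sections (5 μm) or for western blot.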

SMMC-7721 [13] = assay: Inhibition of colony formation in human SMMC-7721 cells at 2 uM incubated for 24 hrs measured after cell culturing for 15 days in normal medium by crystal violet staining based assay; format: functional; conditions: time 16.0 day
Method in brief: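 500 HepG2, QGY-7703 or SMMC-7721 cells per well allowed to attach 24 h, exposed to DMSO or 2.0 µM for 24 h, then grown 15 days in plain medium. Colonies fixed 30 min in 4% paraformaldehyde, stained 15 min with 0.1% crystal violet, photographed and counted.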

HepG2 [14] = assay: Induction of autophagy in human HepG2 cells assessed as p62 degradation by western blot analysis; format: functional, cell-based
HepG2 [15] = assay: Upregulation of Nur77 expression in human HepG2 cells incubated for 6 hrs by Western blot analysis; format: functional, cell-based; conditions: dose 0.5-2 µM; method in brief: as §1
Mus musculus = assay: Induction of Nur77 expression in tumor tissue of BALB/c mouse xenografted with human HepG2 cells at 10 to 20 mg/kg/day, ip administered for 15 days by western blot analysis; conditions: dose 10-20 mg/kg/day, time 15.0 day
HepG2 [16] = assay: Induction of apoptosis in human HepG2 cells assessed as increase in cleaved PARP level pretreated with nuclear export inhibitor, LMB followed by incubation with compound for 12 hrs by western blot analysis; format: functional, cell-based
SMMC-7721 [17] = assay: Antiproliferative activity against human SMMC-7721 cells assessed as reduction in cell viability at 2 uM by MTT assay; format: functional, cell-based; conditions: time 12-48 hrs, TDE = time-dependent effect; method in brief: as §3
HepG2 [18] = assay: Induction of apoptosis in human HepG2 cells transfected with shRNA assessed as early apoptotic cells at 2 uM incubated for 12 hrs by Annexin V-FITC/PI staining based flow cytometry (reference value: 5.09%); format: functional
SMMC-7721 [19] = assay: Induction of autophagy in human SMMC-7721 cells assessed as increase in LC3-II expression measured after 12 hrs by Western blot analysis; format: functional, cell-based; conditions: dose 0.5-2 µM; method in brief: as §2
HepG2 [20] = assay: Antitumor activity against human HepG2 cells xenografted in BALB/c mouse assessed as induction of autophagy by measuring increase in LC3-II level in tumor tissue at 10 to 20 mg/kg/day, ip administered for 15 days by immunohistochemical analysis; format: functional, organism-based; conditions: dose 10-20 mg/kg/day, time 15.0 day; method in brief: as §4

T1 sequence (P22736 whole entry): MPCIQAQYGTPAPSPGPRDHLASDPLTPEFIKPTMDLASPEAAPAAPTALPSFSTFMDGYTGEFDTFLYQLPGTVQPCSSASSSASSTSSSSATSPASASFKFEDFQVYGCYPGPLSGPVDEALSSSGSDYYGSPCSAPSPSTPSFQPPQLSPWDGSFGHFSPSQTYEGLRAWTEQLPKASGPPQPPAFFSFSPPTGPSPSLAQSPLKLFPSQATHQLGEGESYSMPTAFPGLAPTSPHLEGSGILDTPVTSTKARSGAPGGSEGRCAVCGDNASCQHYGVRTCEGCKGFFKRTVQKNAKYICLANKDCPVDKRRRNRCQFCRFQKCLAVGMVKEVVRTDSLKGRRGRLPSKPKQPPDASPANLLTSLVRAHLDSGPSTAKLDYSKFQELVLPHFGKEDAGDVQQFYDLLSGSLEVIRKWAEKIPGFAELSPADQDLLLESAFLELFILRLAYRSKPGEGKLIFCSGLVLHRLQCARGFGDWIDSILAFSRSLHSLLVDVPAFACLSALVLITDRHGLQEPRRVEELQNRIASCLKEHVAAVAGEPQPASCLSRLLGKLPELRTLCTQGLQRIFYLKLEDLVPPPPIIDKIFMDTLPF

Activity [9]: Active | Activity [11]: Tde
Compound: COc1cccc2c(Nc3ccc4[nH]c(C(=O)N/N=C/c5ccc(SC)cc5)cc4c3)cc(C)nc12
pIC50 (QGY-7703 [1]): 6.05 | Activity (HepG2 [2]): Active | Activity (HepG2 [3]): Dose-dependent effect | Activity (HepG2 [4]): Active | Activity (HepG2 [5]): Active | Activity (HepG2 [6]): Dose-dependent effect | Activity (QGY-7703 [7]): Tde | Activity (QGY-7703 [8]): Dose-dependent effect | Activity (HepG2 [10]): 0% | Activity (HepG2 [12]): Active | inhibition (SMMC-7721 [13]): Active | Activity (HepG2 [14]): inactive | Activity (HepG2 [15]): Dose-dependent effect | Activity (Mus musculus): Active | Activity (HepG2 [16]): inactive | Activity (SMMC-7721 [17]): Tde | Activity (HepG2 [18]): 16.2% | Activity (SMMC-7721 [19]): Dose-dependent effect | Activity (HepG2 [20]): Active

Reference: ChEMBL document CHEMBL4765399, “Design, synthesis, and biological evaluation of 5-((8-methoxy-2-methylquinolin-4-yl)amino)-1H-indole-2-carbohydrazide derivatives as novel Nur77 modulators” (Eur J Med Chem, 2020)
